Article PMC5726935 (Nature chemical biology, 2017)

How the values were obtained:
TLR8 [1] = assay: RT-PCR of IL-8 and TNF-α mRNA in R848 treated HEK-Blue TLR8 cells; format: cell-based, human
TLR8 [2] = assay: ELISA of R848-induced TNF-α production in differentiated THP-1 cells; format: cell-based, human
In short: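 PMA-differentiated THP-1 (100 ng/mL PMA) seeded at 2 × 10^6 cells/well in supplemented RPMI and left 24 h at 37 °C, 5% CO2 to adhere. Medium then switched to unsupplemented RPMI. […] After 24 h, TNF-α in the culture supernatant was quantified by sandwich ELISA kit.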

TLR8 [3] = assay: R848-induced TNF-α production in human PBMC; format: cell-based; details: 1 μg/mL R848, dose-dependent
PBMC from RA patients = assay: TNF-α production in PBMC from RA patients; format: cell-based, human
In short: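 PBMC came from four RA patients (2010 ACR criteria) and one AOSD patient, isolated by density-gradient centrifugation. Cells were cultured at 3 × 10^6 cells/mL in RPMI 1640, with test compounds at 0, 10, 40, 80 μM or 0, 2.5, 10, 20, 40 μM. TNF-α was measured in cleared supernatants after 24 h.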

[4] = test system: TLR1/2/6, TLR3, TLR4, TLR5, TLR7, and TLR9 HEK-Blue; assay: TLR selectivity assay in HEK-Blue TLR-overexpressing cells; format: cell-based, human; details: 1 μM compound, TLR-specific agonists
TLR7 = biological target: T1, TLR7 (Homo sapiens, UniProt Q9NYK1); assay: SEAP assay in HEK-Blue TLR7 cells activated by R848; format: cell-based; details: concentrations up to 75 μM
T1 sequence (Q9NYK1 27-1049): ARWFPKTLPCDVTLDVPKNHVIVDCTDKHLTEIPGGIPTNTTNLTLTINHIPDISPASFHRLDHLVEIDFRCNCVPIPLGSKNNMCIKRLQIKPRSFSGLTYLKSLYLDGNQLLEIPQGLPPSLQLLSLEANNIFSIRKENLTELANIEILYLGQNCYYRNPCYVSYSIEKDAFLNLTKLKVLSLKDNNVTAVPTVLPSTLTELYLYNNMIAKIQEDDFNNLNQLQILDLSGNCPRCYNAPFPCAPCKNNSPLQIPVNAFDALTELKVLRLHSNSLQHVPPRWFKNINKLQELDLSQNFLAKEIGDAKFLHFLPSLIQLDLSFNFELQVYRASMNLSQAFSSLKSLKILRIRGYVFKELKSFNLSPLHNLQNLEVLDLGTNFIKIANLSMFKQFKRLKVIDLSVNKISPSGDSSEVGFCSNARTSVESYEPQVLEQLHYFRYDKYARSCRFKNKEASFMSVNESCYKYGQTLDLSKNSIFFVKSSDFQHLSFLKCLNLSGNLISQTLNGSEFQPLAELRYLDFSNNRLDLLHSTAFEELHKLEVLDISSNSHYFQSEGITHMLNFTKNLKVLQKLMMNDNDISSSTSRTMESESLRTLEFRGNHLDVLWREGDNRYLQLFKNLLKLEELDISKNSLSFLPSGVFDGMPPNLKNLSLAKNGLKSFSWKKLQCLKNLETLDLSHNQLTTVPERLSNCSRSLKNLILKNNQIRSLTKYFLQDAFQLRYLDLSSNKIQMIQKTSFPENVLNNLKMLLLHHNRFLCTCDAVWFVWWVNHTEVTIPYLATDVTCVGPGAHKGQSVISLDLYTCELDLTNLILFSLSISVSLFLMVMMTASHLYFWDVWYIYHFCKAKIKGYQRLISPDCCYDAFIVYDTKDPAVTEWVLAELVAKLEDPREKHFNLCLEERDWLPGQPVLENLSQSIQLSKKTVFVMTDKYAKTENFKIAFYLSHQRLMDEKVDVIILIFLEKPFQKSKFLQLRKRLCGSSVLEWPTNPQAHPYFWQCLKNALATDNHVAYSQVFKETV

HEK-Blue TLR8 cells = assay: WST-1 cell proliferation; format: cell-based, human; details: HEK-Blue TLR8 cell line
[5] = test system: synovial cells from OA patients; assay: Spontaneous cytokine release from synovial cells of OA patients; format: cell-based, human; details: synovial membrane cultures, 24 h
In short: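 OA synovial cells were isolated from synovial membrane taken at joint replacement and cultured at 1 × 10^6 cells/mL in RPMI 1640. After 24 h, test compound was added at 0, 10, 20, 40 or 80 μM, with chloroquine as positive control. After a further 24 h, TNF-α was measured in cleared supernatant, and IL-1β in cell lysate (EDTA, protease inhibitor) after PBS washes.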

[6] = test system: synovial cells isolated from osteoarthritis (OA) patients; assay: Cytotoxicity on synovial cells from OA patients; format: cell-based, human; details: up to 100 μM

Compound	inhibition of R848-induced IL-8 mRNA level (TLR8 [1]; 10 μM compound)	inhibition of R848-induced TNF-α mRNA level (TLR8 [1]; 10 μM compound)	inhibition of R848-induced TNF-α production (TLR8 [2]; THP-1, 10 μM compound)	R848-induced TNF-α secretion (TLR8 [3])	inhibition of TNF-α level (PBMC from RA patients; PBMCs from RA patients, up to 80 μM)	inhibition of TLRs other than TLR8 [4]	TLR7 signaling (TLR7-mediated NF-κB activation) (TLR7)	cytotoxicity (HEK-Blue TLR8 cells)	elevation of IL-8 mRNA level induced by R848 (TLR8 [1]; 1 μM compound)	elevation of TNF-α mRNA level induced by R848 (TLR8 [1]; 1 μM compound)	IC50 (TLR8 [2]; Homo sapiens, THP-1, 24 h, read-out: IC50, R848-induced TNF-α production) [nM]	spontaneous release of IL-1β [5]	spontaneous release of TNF-α [5]	TNF-α level (PBMC from RA patients; PBMCs from RA patients (and one AOSD patient), dose-dependent)	cytotoxicity [6]
O=C(O)c1cnn2c(-c3cccc(C(F)(F)F)c3)ccnc12 [compound 6, 7-(3-(Trifluoromethyl)phenyl)pyrazolo[1,5-a]pyrimidine-3-carboxylic acid]	negligible inhibition	negligible inhibition	failed to show significant inhibition	not by 6	did not show significant inhibition										
Cc1cccc(-c2ccnc3c(C(N)=O)cnn23)c1 [CU-CPT8m, 7-m-Tolylpyrazolo[1,5-a]pyrimidine-3-carboxamide]				reversed		did not show significant inhibition of any TLR other than TLR8	not affected	negligible cytotoxicity	completely abolished	completely abolished	90 ± 10	significant inhibitory effects	significant inhibitory effects	significantly suppressed	little cytotoxicity
